Source: ChEMBL document CHEMBL4190362, “Synthesis, biological evaluation and quantitative structure-active relationships of 1,3-thiazolidin-4-one derivatives. A promising chemical scaffold endowed with high antifungal potency and low cytotoxicity” (Eur J Med Chem, 2017)

Experiments:
Format in all cases: functional
Staphylococcus aureus = experiment: Antibacterial activity against Staphylococcus aureus assessed as inhibition of microbial growth incubated for 18 to 22 hrs by broth microdilution method
Method in brief: (§1)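 Broth microdilution in Mueller-Hinton II broth following NCCLS recommendations; compounds dissolved in DMSO.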

Staphylococcus warneri = experiment: Antibacterial activity against Staphylococcus warneri assessed as inhibition of microbial growth incubated for 18 to 22 hrs by broth microdilution method; method in brief: as §1
Enterococcus faecalis = experiment: Antibacterial activity against Streptococcus faecalis assessed as inhibition of microbial growth incubated for 18 to 22 hrs by broth microdilution method; method in brief: as §1
Escherichia coli = experiment: Antibacterial activity against Escherichia coli assessed as inhibition of microbial growth incubated for 18 to 22 hrs by broth microdilution method; method in brief: as §1
Proteus mirabilis = experiment: Antibacterial activity against Proteus mirabilis assessed as inhibition of microbial growth incubated for 18 to 22 hrs by broth microdilution method; method in brief: as §1
Enterobacter = experiment: Antibacterial activity against Enterobacter spp. assessed as inhibition of microbial growth incubated for 18 to 22 hrs by broth microdilution method; method in brief: as §1
Klebsiella oxytoca = experiment: Antibacterial activity against Klebsiella oxytoca assessed as inhibition of microbial growth incubated for 18 to 22 hrs by broth microdilution method; method in brief: as §1
Candida albicans = experiment: Antifungal activity against Candida albicans clinical isolates assessed as inhibition of microbial growth incubated for 24 hrs by broth microdilution method
Method in brief: (§2)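 Twenty-two clinical Candida isolates (8 C. albicans, 4 C. glabrata, 3 C. tropicalis, 3 C. krusei, 2 C. parapsilosis, 2 C. sake) were identified by colony morphology and biochemistry and subcultured at 35 °C for purity. Compounds were dissolved in DMSO and tested by broth microdilution in Sabouraud dextrose broth per NCCLS/CLSI/EUCAST guidance. Values are geometric mean MIC per species (µg/mL).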

Nakaseomyces glabratus = experiment: Antifungal activity against Candida glabrata clinical isolates assessed as inhibition of microbial growth incubated for 24 hrs by broth microdilution method; method in brief: as §2
Candida tropicalis = experiment: Antifungal activity against Candida tropicalis clinical isolates assessed as inhibition of microbial growth incubated for 24 hrs by broth microdilution method; method in brief: as §2
Pichia kudriavzevii = experiment: Antifungal activity against Candida krusei clinical isolates assessed as inhibition of microbial growth incubated for 24 hrs by broth microdilution method; method in brief: as §2
Candida parapsilosis = experiment: Antifungal activity against Candida parapsilosis clinical isolates assessed as inhibition of microbial growth incubated for 24 hrs by broth microdilution method; settings: Lodderomyces parapsilosis; method in brief: as §2
[Candida] sake = Antifungal activity against Candida sake clinical isolates assessed as inhibition of microbial growth incubated for 24 hrs by broth microdilution method; settings: Fermentozyma sake; method in brief: as §2

Row | Compound | MIC (Staphylococcus aureus) | MIC (Staphylococcus warneri) | MIC (Enterococcus faecalis) | MIC (Escherichia coli) | MIC (Proteus mirabilis) | MIC (Enterobacter) | MIC (Klebsiella oxytoca) | MIC (Candida albicans) | MIC (Nakaseomyces glabratus) | MIC (Candida tropicalis) | MIC (Pichia kudriavzevii) | MIC (Candida parapsilosis) | MIC ([Candida] sake)
1 | CCC/C(C)=N\N=C1\SCC(=O)N1Cc1ccccc1 | ≥ 256 µg/mL | ≥ 256 µg/mL | ≥ 256 µg/mL | ≥ 256 µg/mL | ≥ 256 µg/mL | ≥ 256 µg/mL | ≥ 256 µg/mL | 8 µg/mL | 2 µg/mL | 8 µg/mL | 16 µg/mL | 8 µg/mL | 32 µg/mL
2 | C=CCC/C(C)=N\N=C1\SCC(=O)N1Cc1ccccc1 | ≥ 256 µg/mL | ≥ 256 µg/mL | ≥ 256 µg/mL | ≥ 256 µg/mL | ≥ 256 µg/mL | ≥ 256 µg/mL | ≥ 256 µg/mL | 8 µg/mL | 2 µg/mL | 8 µg/mL | 8 µg/mL | 8 µg/mL | 8 µg/mL
3 | C/C(=N/N=C1/SCC(=O)N1Cc1ccccc1)C1CC1 | ≥ 256 µg/mL | ≥ 256 µg/mL | ≥ 256 µg/mL | ≥ 256 µg/mL | ≥ 256 µg/mL | ≥ 256 µg/mL | ≥ 256 µg/mL | 2 µg/mL | 4 µg/mL | 2 µg/mL | 2 µg/mL | 2 µg/mL | 2 µg/mL
4 | CC(C)=N/N=C1/SCC(=O)N1Cc1ccccc1 | ≥ 256 µg/mL | ≥ 256 µg/mL | ≥ 256 µg/mL | ≥ 256 µg/mL | ≥ 256 µg/mL | ≥ 256 µg/mL | ≥ 256 µg/mL | 256 µg/mL | 256 µg/mL | 256 µg/mL | 256 µg/mL | 256 µg/mL | 256 µg/mL
5 | CCC(CC)=N/N=C1/SCC(=O)N1Cc1ccccc1 | ≥ 256 µg/mL | ≥ 256 µg/mL | ≥ 256 µg/mL | ≥ 256 µg/mL | ≥ 256 µg/mL | ≥ 256 µg/mL | ≥ 256 µg/mL | 32 µg/mL | 2 µg/mL | 32 µg/mL | 8 µg/mL | 8 µg/mL | 8 µg/mL
6 | CCC/C(CC)=N\N=C1\SCC(=O)N1Cc1ccccc1 | ≥ 256 µg/mL | ≥ 256 µg/mL | ≥ 256 µg/mL | ≥ 256 µg/mL | ≥ 256 µg/mL | ≥ 256 µg/mL | ≥ 256 µg/mL | 4 µg/mL | 4 µg/mL | 4 µg/mL | 4 µg/mL | 8 µg/mL | 8 µg/mL
7 | CC1CCC/C1=N/N=C1/SCC(=O)N1Cc1ccccc1 (stereo not given) | ≥ 256 µg/mL | ≥ 256 µg/mL | ≥ 256 µg/mL | ≥ 256 µg/mL | ≥ 256 µg/mL | ≥ 256 µg/mL | ≥ 256 µg/mL | 8 µg/mL | 8 µg/mL | 8 µg/mL | 4 µg/mL | 4 µg/mL | 4 µg/mL
8 | C/C(CC(C)C)=N/N=C1/SCC(=O)N1Cc1ccccc1 | ≥ 256 µg/mL | ≥ 256 µg/mL | ≥ 256 µg/mL | ≥ 256 µg/mL | ≥ 256 µg/mL | ≥ 256 µg/mL | ≥ 256 µg/mL | 8 µg/mL | 8 µg/mL | 16 µg/mL | 16 µg/mL | 16 µg/mL | 16 µg/mL
9 | CCCC/C(CC)=N\N=C1\SCC(=O)N1Cc1ccccc1 | ≥ 256 µg/mL | ≥ 256 µg/mL | ≥ 256 µg/mL | ≥ 256 µg/mL | ≥ 256 µg/mL | ≥ 256 µg/mL | ≥ 256 µg/mL | 128 µg/mL | 32 µg/mL | 16 µg/mL | 4 µg/mL | 8 µg/mL | 4 µg/mL
10 | CC/C(C)=N\N=C1\SCC(=O)N1Cc1ccccc1 | ≥ 256 µg/mL | ≥ 256 µg/mL | ≥ 256 µg/mL | ≥ 256 µg/mL | ≥ 256 µg/mL | ≥ 256 µg/mL | ≥ 256 µg/mL | 8 µg/mL | 16 µg/mL | 8 µg/mL | 16 µg/mL | 8 µg/mL | 32 µg/mL
